According to article PMC4764993 (Canadian journal of physiology and pharmacology, 2015):

Target: MMP-9 (Homo sapiens, UniProt P14780)
Assay: In-vitro MMP-9 cleavage assay of synthetic OPN-peptides
Format: biochemical
Conditions: active MMP-9, 20:1 (w/w), 37 °C, 24 h; MS/MS identification of fragments
Summary of the method: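 Synthetic N-acetylated, C-amidated mouse OPN peptides, each spanning a candidate cleavage site mid-sequence, incubated with active MMP-9 at 20:1 (w/w) in 1× zymogram developing buffer, 37 °C, 24 h. Controls lacked enzyme or peptide. Reactions C18-desalted, then LC-MS/MS (5–45% acetonitrile over 20 min; MS resolution 70 000, MS2 17 500). Fragments compared against both controls.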

Chain of MMP-9 (P14780 107-707 limits assumed, species assumed): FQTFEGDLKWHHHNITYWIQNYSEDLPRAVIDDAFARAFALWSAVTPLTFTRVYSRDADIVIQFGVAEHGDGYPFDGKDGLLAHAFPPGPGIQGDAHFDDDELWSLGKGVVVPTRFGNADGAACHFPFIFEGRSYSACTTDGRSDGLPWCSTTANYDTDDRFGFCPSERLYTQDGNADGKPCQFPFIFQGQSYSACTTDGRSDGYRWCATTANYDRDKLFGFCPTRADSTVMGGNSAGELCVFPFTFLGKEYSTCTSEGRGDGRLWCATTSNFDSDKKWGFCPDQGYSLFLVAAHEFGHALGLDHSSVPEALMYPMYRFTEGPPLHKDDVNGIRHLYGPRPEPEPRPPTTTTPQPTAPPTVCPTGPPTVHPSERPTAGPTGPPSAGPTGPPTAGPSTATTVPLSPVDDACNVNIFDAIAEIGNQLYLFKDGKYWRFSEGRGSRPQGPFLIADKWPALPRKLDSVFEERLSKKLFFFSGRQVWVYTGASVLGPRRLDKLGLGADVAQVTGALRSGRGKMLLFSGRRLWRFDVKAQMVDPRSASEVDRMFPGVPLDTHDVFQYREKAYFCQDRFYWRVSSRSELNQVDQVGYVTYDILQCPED

MMP-9 cleavage site(s) found in the synthetic peptide | Substance
AQ and LL; position 193-194 and 195-196 | Ac-SLDVIPVAQLLSMPSDQDNN-NH2 [LL fragment]
GL (position 151–152) | Ac-NGRGDSLAYGLRSKSRSFQV-NH2 [GL fragment]
